Reference: ChEMBL document CHEMBL1921792, “Synthesis and anticonvulsant activity of trans- and cis-2-(2,6-dimethylphenoxy)-N-(2- or 4-hydroxycyclohexyl)acetamides and their amine analogs” (Bioorg Med Chem, 2011)
Calls of active or inactive are those of the source.

Tests used:
Mus musculus [1] = experiment: Neurotoxicity in mouse assessed as inability to maintain equilibrium on rotarod at 3 mg/kg, ip after 0.5 hrs by rotarod test; assay type: toxicity, organism-based; parameters: dose 3 mg/kg, route intraperitoneal; conditions: in vivo
Rattus norvegicus [2] = experiment: Neurotoxicity in rat assessed as neurological deficit at 30 mg/kg, ip after 4 hrs; assay type: toxicity, organism-based; parameters: dose 30 mg/kg, route intraperitoneal; conditions: in vivo
Procedure, shortened: (§1)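 Rats given the compound, suspended in 0.5% methylcellulose, by the stated route and dose. Neurological deficit was recorded at the listed times as ataxia and loss of placing response and muscle tone. Reported as number of rats showing toxicity/number tested.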

Mus musculus [3] = experiment: Anticonvulsant activity in mouse assessed as protection against maximal electric shock-induced seizures at 30 mg/kg, ip after 0.5 hrs; assay type: functional, organism-based; parameters: dose 30 mg/kg
Procedure, shortened: (§2)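 Phase I maximal electroshock screen in mice. Compound given ip as a suspension in 0.5% methylcellulose at 30, 100 or 300 mg/kg, tested at 30 min and 4 h. Small groups (1–8); result is number protected/number tested.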

Mus musculus [4] = experiment: Anticonvulsant activity against subcutaneous pentylenetetrazole-induced seizures in mouse at 30 mg/kg, ip after 4 hrs; assay type: functional, organism-based; parameters: dose 30 mg/kg
Procedure, shortened: (§3)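 Phase I screen in mice. Compound given ip as a suspension in 0.5% methylcellulose, read at 30 min and 4 h. Pentylenetetrazole 85 mg/kg in 0.9% NaCl was injected sc into the posterior midline and animals watched ≥30 min. Protection meant no clonic spasm lasting ≥5 s. Groups of 1–8 animals; result is protected/tested.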

Mus musculus [5] = experiment: Anticonvulsant activity in ip dosed mouse assessed as protection against maximal electric shock-induced seizures; assay type: functional; conditions: Mus musculus, ip; read-out: ED50
Rattus norvegicus [6] = experiment: Neurotoxicity in rat assessed as neurological deficit at 30 mg/kg, po after 1 hr […]; assay type: toxicity, organism-based; parameters: dose 30 mg/kg, route oral; conditions: in vivo; procedure, shortened: as §1
Rattus norvegicus [7] = experiment: Neurotoxicity in rat assessed as neurological deficit at 30 mg/kg, ip after 1 hr; assay type: toxicity, organism-based; parameters: dose 30 mg/kg, route intraperitoneal; conditions: in vivo; procedure, shortened: as §1
Rattus norvegicus [8] = experiment: Anticonvulsant activity in rat assessed as protection against maximal electric shock-induced seizures at 30 mg/kg, ip after 0.25 hrs; assay type: functional, organism-based; parameters: dose 30 mg/kg
Procedure, shortened: (§4)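 Time-to-peak-effect assay: MES protection read at 0.25–4 h after dosing. Mice ip (60–130 mg/kg), rats po (15 or 30 mg/kg) or ip (30 mg/kg). Groups of 4–8; result is protected/tested.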

[9] = Neurotoxicity in po dosed rat assessed as neurological deficit […]; assay type: toxicity, organism-based; conditions: in vivo
Procedure, shortened: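 Rats dosed orally with a suspension in 0.5% methylcellulose. Neurological deficit judged by ataxia and loss of placing response and muscle tone.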

Rattus norvegicus [10] = experiment: Neurotoxicity in rat assessed as neurological deficit at 30 mg/kg, po after 0.5 hrs […]; assay type: toxicity, organism-based; parameters: dose 30 mg/kg, route oral; conditions: in vivo; procedure, shortened: as §1
Rattus norvegicus [11] = experiment: Anticonvulsant activity in rat assessed as protection against maximal electric shock-induced seizures at 30 mg/kg, ip after 4 hrs; assay type: functional, organism-based; parameters: dose 30 mg/kg; procedure, shortened: as §4
Rattus norvegicus [12] = experiment: Neurotoxicity in rat assessed as neurological deficit at 30 mg/kg, ip after 2 hrs; assay type: toxicity, organism-based; parameters: dose 30 mg/kg, route intraperitoneal; conditions: in vivo; procedure, shortened: as §1
Mus musculus [13] = experiment: Neurotoxicity in mouse assessed as inability to maintain equilibrium on rotarod at 100 mg/kg, ip after 0.5 hrs by rotarod test; assay type: toxicity, organism-based; parameters: dose 100 mg/kg, route intraperitoneal; conditions: in vivo
Procedure, shortened: (§5)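 Drug given ip to mice as a suspension in 0.5% methylcellulose. At the stated time after dosing, each mouse was placed on a 1 inch knurled rod turning at 6 rpm. Neurotoxicity = inability to stay balanced at least 1 min in each of three trials. Scored as animals toxic/animals tested in small groups.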

Mus musculus [14] = experiment: Anticonvulsant activity against subcutaneous pentylenetetrazole-induced seizures in mouse at 30 mg/kg, ip after 0.5 hrs; assay type: functional, organism-based; parameters: dose 30 mg/kg; procedure, shortened: as §3
Rattus norvegicus [15] = experiment: Neurotoxicity in rat assessed as neurological deficit at 30 mg/kg, po after 2 hrs […]; assay type: toxicity, organism-based; parameters: dose 30 mg/kg, route oral; conditions: in vivo; procedure, shortened: as §1
Mus musculus [16] = experiment: Anticonvulsant activity in mouse assessed as protection against maximal electric shock-induced seizures at 3 mg/kg, ip after 0.5 hrs; assay type: functional, organism-based; parameters: dose 3 mg/kg
Mus musculus [17] = species: Mus musculus; experiment: Protective index, ratio of TD50 for neurotoxicity in mouse to ED50 for inhibition of maximal electroshock-induced seizures in mouse; assay type: functional
Mus musculus [18] = experiment: Anticonvulsant activity against […] in mouse assessed as increase in tonic threshold at 8 mg/kg, ip by threshold tonic extension test; assay type: functional, organism-based; parameters: dose 8 mg/kg
Procedure, shortened: (§6)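 Threshold tonic extension test in mice. The compound was given ip, then pentylenetetrazol was infused until the first twitch and the first clonus. PTZ dose was calculated from the infusion speed. Mean of 8 animals ± S.E.M.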

Rattus norvegicus [19] = experiment: Anticonvulsant activity in rat assessed as protection against maximal electric shock-induced seizures at 30 mg/kg, po after 4 hrs; assay type: functional, organism-based; parameters: dose 30 mg/kg
Procedure, shortened: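 MES test in rats dosed orally at 30 mg/kg as a suspension in 0.5% methylcellulose, read at 0.25–4 h. Four rats per time point; result is protected/tested.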

Mus musculus [20] = experiment: Neurotoxicity in mouse assessed as inability to maintain equilibrium on rotarod at 10 mg/kg, ip after 0.5 hrs by rotarod test; assay type: toxicity, organism-based; parameters: dose 10 mg/kg, route intraperitoneal; conditions: in vivo
[21] = Neurotoxicity in ip dosed mouse assessed as inability to maintain equilibrium on rotarod by rotarod test; assay type: toxicity, organism-based; conditions: in vivo
Procedure, shortened: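 Mice dosed ip with a suspension in 0.5% methylcellulose, then placed on a 1 inch knurled plastic rod rotating at 6 rpm. Toxicity = failure to keep equilibrium for at least 1 min in each of three trials.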

Mus musculus [22] = experiment: Anticonvulsant activity against […] in mouse assessed as increase in tonic threshold at 28 mg/kg, ip by threshold tonic extension test; assay type: functional, organism-based; parameters: dose 28 mg/kg; procedure, shortened: as §6
Rattus norvegicus [23] = experiment: Neurotoxicity in rat assessed as neurological deficit at 30 mg/kg, po after 4 hrs by rotarod test; assay type: toxicity, organism-based; parameters: dose 30 mg/kg, route oral; conditions: in vivo; procedure, shortened: as §1
Rattus norvegicus [24] = species: Rattus norvegicus; experiment: Protective index, ratio of TD50 for neurotoxicity in rat to ED50 for inhibition of maximal electroshock-induced seizures in rat; assay type: functional
Mus musculus [25] = experiment: Anticonvulsant activity against subcutaneous pentylenetetrazole-induced seizures in mouse at 100 mg/kg, ip after 0.5 hrs; assay type: functional, organism-based; parameters: dose 100 mg/kg; procedure, shortened: as §3
Mus musculus [26] = experiment: Neurotoxicity in mouse assessed as inability to maintain equilibrium on rotarod at 30 mg/kg, ip after 4 hrs by rotarod test; assay type: toxicity, organism-based; parameters: dose 30 mg/kg, route intraperitoneal; conditions: in vivo; procedure, shortened: as §5
Mus musculus [27] = experiment: Neurotoxicity in mouse assessed as inability to maintain equilibrium on rotarod at 30 mg/kg, ip after 0.5 hrs by rotarod test; assay type: toxicity, organism-based; parameters: dose 30 mg/kg, route intraperitoneal; conditions: in vivo; procedure, shortened: as §5
Rattus norvegicus [28] = experiment: Anticonvulsant activity in rat assessed as protection against maximal electric shock-induced seizures at 30 mg/kg, ip after 2 hrs; assay type: functional, organism-based; parameters: dose 30 mg/kg; procedure, shortened: as §4
Mus musculus [29] = experiment: Anticonvulsant activity in mouse assessed as protection against maximal electric shock-induced seizures at 30 mg/kg, ip after 4 hrs; assay type: functional, organism-based; parameters: dose 30 mg/kg; procedure, shortened: as §2
Rattus norvegicus [30] = experiment: Anticonvulsant activity in rat assessed as protection against maximal electric shock-induced seizures at 30 mg/kg, ip after 0.5 hrs; assay type: functional, organism-based; parameters: dose 30 mg/kg; procedure, shortened: as §4
Mus musculus [31] = experiment: Neurotoxicity in mouse assessed as inability to maintain equilibrium on rotarod at 300 mg/kg, ip after 0.5 hrs by rotarod test; assay type: toxicity, organism-based; parameters: dose 300 mg/kg, route intraperitoneal; conditions: in vivo; procedure, shortened: as §5
Rattus norvegicus [32] = experiment: Anticonvulsant activity in ip dosed rat assessed as time to show peak effect of protection against maximal electric shock-induced seizures; assay type: functional; procedure, shortened: as §4
Rattus norvegicus [33] = experiment: Neurotoxicity in rat assessed as neurological deficit at 30 mg/kg, po after 0.25 hrs […]; assay type: toxicity, organism-based; parameters: dose 30 mg/kg, route oral; conditions: in vivo; procedure, shortened: as §1
Rattus norvegicus [34] = experiment: Anticonvulsant activity in po dosed rat assessed as protection against maximal electric shock-induced seizures; assay type: functional
Rattus norvegicus [35] = experiment: Anticonvulsant activity in rat assessed as protection against maximal electric shock-induced seizures at 30 mg/kg, ip after 1 hr; assay type: functional, organism-based; parameters: dose 30 mg/kg; procedure, shortened: as §4

## Cc1cccc(C)c1OCCNC1CCCCC1O (racemic)
Mus musculus [1]
  Activity: Non-toxic
Rattus norvegicus [2]
  Activity: Non-toxic
Mus musculus [3]
  Activity: Active
Mus musculus [4]
  Activity: inactive
Mus musculus [5]
  ED50: 7.73 mg/kg
Rattus norvegicus [6]
  Activity: Non-toxic
Rattus norvegicus [7]
  Activity: Non-toxic
Rattus norvegicus [8]
  Activity: Active
[9]
  TD50: > 500 mg/kg
Rattus norvegicus [10]
  Activity: Non-toxic
Rattus norvegicus [11]
  Activity: inactive
Rattus norvegicus [12]
  Activity: Non-toxic
Mus musculus [13]
  Activity: Toxic
Mus musculus [14]
  Activity: inactive
Rattus norvegicus [15]
  Activity: Non-toxic
Mus musculus [16]
  Activity: inactive
Mus musculus [17]
  Ratio TD50/ED50: 3.9
Mus musculus [18]
  Activity: inactive
Rattus norvegicus [19]
  Activity: inactive
Mus musculus [20]
  Activity: Non-toxic
[21]
  TD50: 28.4 mg/kg
Mus musculus [22]
  Activity: inactive
Rattus norvegicus [23]
  Activity: Non-toxic
Rattus norvegicus [24]
  Ratio TD50/ED50: >19.06
Mus musculus [25]
  Activity: inactive
Mus musculus [26]
  Activity: Non-toxic
Mus musculus [27]
  Activity: Toxic
Rattus norvegicus [28]
  Activity: inactive
Mus musculus [29]
  Activity: inactive
Rattus norvegicus [30]
  Activity: Active
Mus musculus [31]
  Activity: Toxic
Rattus norvegicus [32]
  Time: 0.25 h
Rattus norvegicus [33]
  Activity: Non-toxic
Rattus norvegicus [34]
  ED50: 26.2 mg/kg
Rattus norvegicus [35]
  Activity: Active
